From PubChem
Compounds with a hit are over-represented: about 1.9% of the library has one in this group of screens.
RanGTP-Impb inh: disruptors of Ran-importin-beta complex formation – biochemical, FRET, CFP-Ran, YFP-importin-beta, homogeneous, primary screen. cell-free CFP-Ran/YFP-importin-beta FRET ratio. inhibition, % (no concentration beside the values). 300,000 tested, 1.1% active;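 active = more than half of the replicate wells show a fall in the fluorescence ratio signal beyond about 16%, limit read from the data, passing the limit was not always enough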
CaV13 ICDI inh: Disruptors of the CACNA1D IQ motif to Ca2+-dependent inactivation inhibitor domain association, primary screening, Förster resonance energy transfer in intact living …; 340,000 tested, 0.098% active; inhibition, % at 12.3 µM; HEK cells, CFP/YFP FRET ICDI-IQ, plate reader, 10 min; percent FRET-ratio fall versus neutral wells; AID 743397;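 active = mean replicate inhibition of at least 30% and at least 1% of replicates passing that level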
Runt-SMMHC FRET: Runt domain-CBFb-SMMHC interaction inhibition | Q01196+Q13951 | Cerulean-Runt/Venus-CBFb-SMMHC FRET ratio 530/480, 1 h | inhibition, % at 20 µM | 220,000 tested, 0.74% active | AID 1434;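 active = mean inhibition across duplicate retests at 20 µM reaching about 50%, limit read from the data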;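 also: inhibitors lower the FRET ratio by blocking Runt binding to CBFb-SMMHC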
HDAC3 inh: blocks human histone deacetylase 3 | O15379 | recombinant HDAC3, fluorogenic peptide/trypsin coupled, fluorescence | inhibition, % at 8.3 µM | 320,000 tested, 0.15% active; in the data active = inhibition above about 26%, passing the limit was not always enough
Runt-CBFb FRET: blocks binding of human RUNX1 Runt domain to CBFb; inhibition, % at 20 µM; 220,000 tested, 0.46% active; Cerulean-Runt/Venus-CBFb FRET ratio 530/480, 1 h;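 active = inhibition over about 50% at 20 µM in the single-dose screen, limit read from the data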
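test system = Cerulean-tagged RUNX1 Runt domain (FRET donor) fusion protein | reagent = Venus-CBFb binding partner, 100 nM | incubation = protein complex preformed 1 h, compound exposure 1 h, room temperature, dark | detection = FRET fluorescence | read-out basis = loss of energy transfer signal | controls = 5 µM unlabeled CBFb as full-inhibition high control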
LANA-H2B inh: blocks KSHV LANA binding to histone H2A/H2B; Q9QR71; cell-free LANA-H2A/H2B peptide, fluorescence polarization; inhibition, % (test concentration not listed); 320,000 tested, 0.6% active; AID 2629; in the data active = inhibition mostly above about 10%, no sharp cut-off; inactive = mostly below about 6.7%
Large screens that a line does not name were inactive.

COC(=O)C1=CN(c2ccc(F)cc2)C=C(C(=O)OC)C1c1ccc([N+](=O)[O-])cc1	none (no result: Runt-SMMHC FRET, Runt-CBFb FRET)
O=c1c2ccccc2oc2cc(NCCCn3ccnc3)ccc12	RanGTP-Impb inh 58.2 (no result: Runt-SMMHC FRET, Runt-CBFb FRET)
CC1(C(=O)Nc2ccc3ccccc3c2)CCC(=O)N1C1CCN(Cc2ccccc2)CC1 (stereo not given)	none (no result: RanGTP-Impb inh, Runt-SMMHC FRET, HDAC3 inh, Runt-CBFb FRET, LANA-H2B inh)
CCOC(=O)c1c2ccc(OCC(=O)N/N=C/c3ccccc3C(F)(F)F)cc2n2ccccc12	none (no result: RanGTP-Impb inh, CaV13 ICDI inh, HDAC3 inh, LANA-H2B inh)
CC(=O)c1c(C)[nH]c(C(=O)Nc2nc(-c3ccccc3)c(C)s2)c1C	none
O=c1oc2c(CN3CCCCC3)c(O)ccc2cc1-c1nc2ccccc2[nH]1	CaV13 ICDI inh 35, Runt-SMMHC FRET 57 (no result: RanGTP-Impb inh, HDAC3 inh, LANA-H2B inh)
Cc1cccc(/C=C(\C(=O)C(=O)O)c2ccc3ccccc3n2)c1	RanGTP-Impb inh 29, Runt-SMMHC FRET 73
CCOC(=O)C(NC(=O)N(C)C)(Nc1sc(C)c(CC)c1C#N)C(F)(F)F (stereo not given)	HDAC3 inh 32
CCC(OCC(O)CN1CCN(CCN2C(=O)c3cccc4cccc(c34)C2=O)CC1)c1ccccc1 (stereo not given)	RanGTP-Impb inh 30
O=C(c1cccc(C(F)(F)F)c1)c1c[nH]c(C(=O)NCC2CCCO2)c1 (stereo not given)	LANA-H2B inh active
O=C(NCCCn1ccnc1)c1cc2ccccc2oc1=O	RanGTP-Impb inh inconclusive
Cc1ccc(Nc2nc(N)nc(CCl)n2)cc1	none
O=C(CN1CCS(=O)(=O)CC1)N/N=C/c1cccc(C(F)(F)F)c1	RanGTP-Impb inh inconclusive (no result: CaV13 ICDI inh, Runt-SMMHC FRET, Runt-CBFb FRET)
CCN(Cc1nc(-c2ccccc2)no1)C(=O)c1ccoc1C	none (no result: Runt-SMMHC FRET, Runt-CBFb FRET)
Cc1nonc1OCCN1CCN(c2ccccc2[N+](=O)[O-])CC1	LANA-H2B inh 23.2
Cc1cc(C(=O)NCC(=O)Nc2c(C)cccc2C)c(C)o1	LANA-H2B inh 167 (no result: CaV13 ICDI inh, Runt-SMMHC FRET, Runt-CBFb FRET)
COc1ccc(-c2cc(=O)oc3cc(OC(=O)C4CCCCC4)c(Cl)cc23)cc1	RanGTP-Impb inh 21, Runt-SMMHC FRET 58, Runt-CBFb FRET 67
Cc1cc(N2CCN(C(c3ccnc4ccccc34)c3nnnn3-c3c(C)cccc3C)CC2)c2ccccc2n1 (stereo not given)	none (no result: RanGTP-Impb inh, Runt-SMMHC FRET, HDAC3 inh, Runt-CBFb FRET, LANA-H2B inh)
COC(=O)c1ccc(C(=O)OC)c(NC(=O)COC(=O)C2CCCCC2)c1	none
C=CC[C@H](CC(=O)N(CCO)Cc1ccccc1)C(=O)N[C@H](COC(=O)[C@@H](CC=C)CC(=O)OC(C)(C)C)Cc1ccccc1	HDAC3 inh 30 (no result: RanGTP-Impb inh, Runt-SMMHC FRET, Runt-CBFb FRET)
S=C(NCc1ccco1)N1CCOCC1	RanGTP-Impb inh 22
CN1OC[C@@H]2CN(Cc3ccccc3)[C@H](c3ccc(N4CCCCC4)cc3)C[C@@H]21	none (no result: RanGTP-Impb inh, Runt-SMMHC FRET, HDAC3 inh, Runt-CBFb FRET, LANA-H2B inh)
COc1cc(-c2cnc3c(NC=O)cc(-c4ccc(C)cc4)cn23)cc(OC)c1OC	none (no result: RanGTP-Impb inh, Runt-SMMHC FRET, HDAC3 inh, Runt-CBFb FRET, LANA-H2B inh)
COC(=O)C(NS(=O)(=O)c1ccc(C)cc1)c1ccccc1 (stereo not given)	none
CCOC(=O)C1(Cc2ccccc2)CCN(Cc2cccn2-c2nccs2)CC1	LANA-H2B inh 14.3
COc1ccc(S(=O)(=O)N(C)C[C@@H]2Oc3ccc(NS(C)(=O)=O)cc3C(=O)N([C@@H](C)CO)C[C@H]2C)cc1	none (no result: RanGTP-Impb inh, Runt-SMMHC FRET, Runt-CBFb FRET)
CCOC(=O)c1c(NC(=O)c2ccco2)n(C2CCCCC2)c2nc3ccccc3nc12	RanGTP-Impb inh 79
CCc1cc2ccc(C)cc2nc1SCC(=O)c1ccc(NC(C)=O)cc1	HDAC3 inh 68
COc1c2ccoc2c(OC[C@@H](O)C(C)(C)OC)c2oc(=O)ccc12	Runt-SMMHC FRET 84
CCOCCCNC(=S)N1CCCN(c2nc3c(C)c(C)ccc3cc2C#N)CC1	RanGTP-Impb inh 51 (no result: Runt-SMMHC FRET, HDAC3 inh, Runt-CBFb FRET, LANA-H2B inh)
CCC(=O)Nc1cccc(NC(=S)NC(=O)c2ccccc2Cl)c1	none
O=c1oc2c(O)cccc2cc1-c1nc2ccccc2[nH]1	RanGTP-Impb inh 133, CaV13 ICDI inh 34 (no result: Runt-SMMHC FRET, Runt-CBFb FRET)
c1ccc(N2CCN(c3cnc4ccccc4n3)CC2)cc1	none
O=C(C[C@H]1C/C=C\CC[C@H](Cc2ccc(F)cc2)C(=O)O[C@H](c2ccccc2)CNC1=O)N[C@H](CO)Cc1ccccc1	LANA-H2B inh active (no result: RanGTP-Impb inh, Runt-SMMHC FRET, Runt-CBFb FRET)
CCOC(=O)c1cc2n(c1/N=C/N(C)C)-c1ccccc1C2=O	none (no result: CaV13 ICDI inh)
CSc1ccc(-c2nnn(Cc3ccccn3)n2)cc1	none (no result: CaV13 ICDI inh)
O=C1CCC([N+](=O)[O-])C(c2ccccc2C(F)(F)F)N1 (stereo not given)	none (no result: Runt-SMMHC FRET, Runt-CBFb FRET)
Cc1ccc(C2C3=C(CC(C)(C)CC3=O)Nc3[nH]c(=S)[nH]c(=O)c32)cc1 (stereo not given)	Runt-SMMHC FRET 71.3 (no result: RanGTP-Impb inh)
